{
  "source": "paper PMC7954469",
  "about": "(European journal of medicinal chemistry, 2021)",
  "key": {"[1]": {"biological_target": "T1, p97 (Homo sapiens, UniProt P55072)", "T1 sequence (P55072 whole entry)": "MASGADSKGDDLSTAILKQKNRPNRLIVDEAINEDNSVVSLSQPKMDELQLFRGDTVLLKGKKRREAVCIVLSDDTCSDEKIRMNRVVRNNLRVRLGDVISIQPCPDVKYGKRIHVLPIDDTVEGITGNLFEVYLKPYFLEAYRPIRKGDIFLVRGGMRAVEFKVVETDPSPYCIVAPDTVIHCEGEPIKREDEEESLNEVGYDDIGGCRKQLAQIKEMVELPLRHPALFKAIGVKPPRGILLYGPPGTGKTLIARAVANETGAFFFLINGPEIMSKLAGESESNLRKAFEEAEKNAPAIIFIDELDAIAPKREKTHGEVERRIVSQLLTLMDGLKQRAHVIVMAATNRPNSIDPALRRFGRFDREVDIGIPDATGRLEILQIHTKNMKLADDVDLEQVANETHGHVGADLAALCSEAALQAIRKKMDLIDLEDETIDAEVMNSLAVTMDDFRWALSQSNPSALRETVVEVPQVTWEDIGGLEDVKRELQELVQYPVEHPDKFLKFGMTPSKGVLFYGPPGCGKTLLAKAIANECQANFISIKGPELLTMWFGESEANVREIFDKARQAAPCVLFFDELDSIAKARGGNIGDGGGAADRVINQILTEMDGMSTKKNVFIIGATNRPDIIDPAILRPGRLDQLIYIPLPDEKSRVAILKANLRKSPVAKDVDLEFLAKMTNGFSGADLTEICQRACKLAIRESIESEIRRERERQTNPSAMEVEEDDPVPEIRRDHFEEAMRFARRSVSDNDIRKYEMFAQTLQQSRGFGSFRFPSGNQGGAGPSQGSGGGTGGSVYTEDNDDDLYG", "details": "read-out: Apparent IC50 p97; ATPase activity; adapted from reference; cited from earlier work"}, "[2]": {"tested_on": "Ub^G76V-GFP", "details": "read-out: Apparent IC50 Ub^G76V-GFP; adapted from reference; cited from earlier work"}, "[3]": {"tested_on": "ODD-Luc", "details": "read-out: Apparent IC50 ODD-Luc; adapted from reference; cited from earlier work"}, "[4]": {"biological_target": "C522A-p97 (Homo sapiens, UniProt P55072, C522A)", "sequence (P55072 whole entry C522A)": "as the sequence (P55072 whole entry) above, with C522A counted along it", "details": "cited from earlier work"}, "[5]": {"tested_on": "Syk", "details": "cited from earlier work"}, "[6]": {"tested_on": "p97", "details": "cited from earlier work"}, "[7]": {"biological_target": "T1, p97", "assay": "p97 ATPase activity assay", "format": "biochemical"}, "[8]": {"biological_target": "T532C-yeast Cdc48 (Saccharomyces cerevisiae, UniProt P25694, T532C)", "sequence (P25694 whole entry T532C)": "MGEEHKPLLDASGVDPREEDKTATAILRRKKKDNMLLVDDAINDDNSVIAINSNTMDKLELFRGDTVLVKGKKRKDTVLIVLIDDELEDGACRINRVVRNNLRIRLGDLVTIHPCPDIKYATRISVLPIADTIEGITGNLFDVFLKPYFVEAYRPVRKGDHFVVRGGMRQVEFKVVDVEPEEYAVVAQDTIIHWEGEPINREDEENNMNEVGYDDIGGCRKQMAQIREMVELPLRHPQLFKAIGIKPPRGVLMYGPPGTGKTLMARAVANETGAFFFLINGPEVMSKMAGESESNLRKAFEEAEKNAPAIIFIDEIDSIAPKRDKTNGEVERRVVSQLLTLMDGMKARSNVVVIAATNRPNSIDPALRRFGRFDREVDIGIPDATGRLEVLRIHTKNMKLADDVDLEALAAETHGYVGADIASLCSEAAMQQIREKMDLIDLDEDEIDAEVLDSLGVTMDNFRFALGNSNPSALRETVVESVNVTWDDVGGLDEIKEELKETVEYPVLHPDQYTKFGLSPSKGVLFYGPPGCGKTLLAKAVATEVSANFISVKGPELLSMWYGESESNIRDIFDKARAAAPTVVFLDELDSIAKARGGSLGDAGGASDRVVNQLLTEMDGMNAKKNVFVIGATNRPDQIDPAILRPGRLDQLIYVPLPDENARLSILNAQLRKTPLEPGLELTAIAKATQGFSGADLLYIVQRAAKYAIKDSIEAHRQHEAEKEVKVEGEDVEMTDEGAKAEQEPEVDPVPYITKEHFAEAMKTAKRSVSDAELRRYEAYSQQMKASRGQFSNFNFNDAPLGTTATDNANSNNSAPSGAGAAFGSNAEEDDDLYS", "assay": "ATPase activity assay, T532C-yeast Cdc48", "format": "biochemical"}, "[9]": {"tested_on": "NMS-873 resistant HCT116 cell line harboring A530T p97 mutant (NMS-R)", "assay": "Anti-proliferative assay, NMS-873 resistant HCT116", "format": "cell-based, human", "details": "compared with parental HCT116; listed as PPA", "procedure,_shortened": "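Cells were grown in RPMI1640 or DMEM with 5% FBS and 1% penicillin-streptomycin. Seeding was 750 or 3000 cells/well, set from each line's luminescence–cell-number standard curve. After 24 h, cells got test compound (eight three-fold dilutions) for 48 h at 37 °C, 5% CO2. Viability was read by CellTiter-Glo luminescence. IC50 came from % growth versus DMSO control. Data are mean ± SEM of four replicate experiments.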"}, "[10]": {"biological_target": "Hamster NSF (Cricetulus griseus, UniProt P18708)", "sequence (P18708 whole entry)": "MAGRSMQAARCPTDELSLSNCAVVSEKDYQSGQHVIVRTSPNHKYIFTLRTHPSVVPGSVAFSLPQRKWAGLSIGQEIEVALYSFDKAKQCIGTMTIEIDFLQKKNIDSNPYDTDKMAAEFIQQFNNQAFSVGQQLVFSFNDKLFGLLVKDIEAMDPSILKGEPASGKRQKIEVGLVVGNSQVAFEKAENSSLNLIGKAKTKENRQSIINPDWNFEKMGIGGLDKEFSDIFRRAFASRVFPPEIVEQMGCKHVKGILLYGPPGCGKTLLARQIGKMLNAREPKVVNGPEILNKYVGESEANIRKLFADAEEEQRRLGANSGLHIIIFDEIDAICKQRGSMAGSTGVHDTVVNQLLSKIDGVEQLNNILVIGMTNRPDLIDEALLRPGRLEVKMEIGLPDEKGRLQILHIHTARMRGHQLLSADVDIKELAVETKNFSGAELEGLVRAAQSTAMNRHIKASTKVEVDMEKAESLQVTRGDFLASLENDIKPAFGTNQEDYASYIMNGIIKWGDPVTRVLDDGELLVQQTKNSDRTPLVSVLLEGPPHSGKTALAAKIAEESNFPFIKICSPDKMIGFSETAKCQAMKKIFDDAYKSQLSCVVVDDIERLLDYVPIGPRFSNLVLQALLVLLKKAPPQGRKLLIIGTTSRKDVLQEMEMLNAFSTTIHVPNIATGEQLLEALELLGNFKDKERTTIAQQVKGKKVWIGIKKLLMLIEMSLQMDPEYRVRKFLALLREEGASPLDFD", "assay": "ATPase activity assay, NSF", "format": "biochemical"}, "[11]": {"tested_on": "TCRα-GFP", "assay": "TCRα-GFP", "format": "cell-based, human", "details": "10 μM, 60 min or 120 min, cycloheximide, HEK293 cells", "procedure,_shortened": "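HEK293 cells stably expressing TCRα-GFP were pretreated 1 h with 4 μM MG132, then washed. They were then incubated with 50 μM cycloheximide plus 10 μM test compound, or MG132 as control, for 60 or 120 min before harvest. Lysates were immunoblotted with anti-GFP, with anti-p97 as loading control, and detected by ECL.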"}, "[12]": {"biological_target": "Yeast Cdc48 (Saccharomyces cerevisiae, UniProt P25694)", "sequence (P25694 whole entry)": "as the sequence (P25694 whole entry T532C) above, with C532T counted along it", "assay": "ATPase activity assay, yeast Cdc48", "format": "biochemical"}, "[13]": {"tested_on": "Ub^G76V-GFP", "assay": "Washout", "format": "cell-based, human", "details": "cycloheximide, additional 17 h"}, "[14]": {"tested_on": "CB-5083 resistant HCT116 cell line harboring D649A, T688A p97 mutant (CB-R)", "assay": "Anti-proliferative assay, CB-5083 resistant HCT116", "format": "cell-based, human", "details": "compared with parental HCT116; listed as PPA"}, "[15]": {"biological_target": "Human 26S proteasome (Homo sapiens, UniProt P28074)", "assay": "Human 26S proteasome activity assay", "format": "biochemical", "details": "5, 25, or 50 μM; affinity-purified 26S proteasome from Hek293 cells; listed as PPA", "procedure,_shortened": "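26S proteasome was affinity-purified from HEK293 cells stably expressing tagged Rpn11. Suc-LLVY-AMC (60 μM) then started the reaction. Fluorescence was read every 3 min for 30 min, in sextuplicate.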"}, "[16]": {"tested_on": "C522A mutant", "details": "cited from earlier work"}, "[17]": {"tested_on": "cancer cell lines", "details": "cited from earlier work"}},
  "note": "Read-outs that look alike come from different tables or passages of the source. Where a SMILES comes first, the peptide text is derived from it. [ ]: non-standard residue; d: D form. The star is where a group is joined. Cbz = O=C(OCc1ccccc1)*",
  "data": [
    {"compound": "3,4-methylenedioxy-β-nitrostyrene [Compound 2]", "values": [
      {"measurement": "IC50", "setting": "[1]", "result": "1.7 ± 0.5", "unit": "µM"},
      {"measurement": "IC50", "setting": "[2]", "result": "1.6 ± 0.4", "unit": "µM"},
      {"measurement": "IC50", "setting": "[3]", "result": "3.9 ± 1", "unit": "µM"},
      {"measurement": "Activity towards the C522A mutant (in words)", "setting": "[4]", "result": "poor activity"},
      {"measurement": "IC50 Syk (in words)", "setting": "[5]", "result": "submicromolar"}
    ]},
    {"compound": "O=C(/C=C1\\Nc2ccccc2C(=O)N2CCC[C@@H]12)/C=C/c1c[nH]c2ccc(I)cc12", "note": "[5’-I-Fuligocandin B]", "values": [
      {"measurement": "IC50", "setting": "[6]", "result": 7, "unit": "µM"}
    ]},
    {"compound": "Cc1ccc(-c2c(C(=O)CF)n(CCCO)c3ncnc(N)c23)cc1", "note": "[Compound 5]", "values": [
      {"measurement": "Less active than compound 4", "setting": "[7]; in vitro and cell-based p97 assays, summary of Table 1", "result": 10, "unit": "fold"}
    ]},
    {"compound": "O=C(O)/C=C/c1ccc2c(c1)OCO2", "note": "[Compound 7]", "values": [
      {"measurement": "Activity in ATPase and Ub^G76V-GFP turnover assays (in words)", "setting": "[7]; summary of Tables 2 and 3", "result": "complete loss of activity"}
    ]},
    {"compound": "CC(C)(C)n1nc(-c2ccccc2)c2c(N)ncnc21", "note": "[Compound 17, 4-amino-1-tert-butyl-3-phenyl pyrazolo[3,4-d]pyrimidine]", "values": [
      {"measurement": "IC50", "setting": "[8]", "result": "> 100", "unit": "µM"}
    ]},
    {"compound": "C=CC(=O)Nc1ncnc2c1c(-c1ccccc1)nn2C(C)(C)C", "note": "[Compound 18, N-(1-(tert-butyl)-3-phenyl-1H-pyrazolo[3,4-d]pyrimidin-4-yl)acrylamide]", "values": [
      {"measurement": "Anti-proliferative activity in NMS-R HCT116 (in words)", "setting": "[9]", "result": "can inhibit growth"},
      {"measurement": "IC50", "setting": "[10]", "result": 100, "unit": "µM"},
      {"measurement": "NSF less sensitive than p97", "setting": "[10]", "result": "more than 100 fold"},
      {"measurement": "Degradation of ERAD substrate TCRα-GFP (in words)", "setting": "[11]", "result": "block degradation"},
      {"measurement": "IC50", "setting": "[12]", "result": 300, "unit": "µM"},
      {"measurement": "Reversibility: Ub^G76V-GFP degradation after washout (in words)", "setting": "[13]", "result": "irreversibly block degradation"},
      {"measurement": "Anti-proliferative activity in CB-R HCT116 (in words)", "setting": "[14]", "result": "can inhibit growth"},
      {"measurement": "Selectivity on wild-type vs. Cys522-mutated p97", "setting": "[7]", "result": "up to 100 fold"},
      {"measurement": "Inhibition of hydrolysis of LLVY-AMC by 26S proteasome (in words)", "setting": "[15]", "result": "did not inhibit"}
    ]},
    {"compound": "CC(C)(C)n1nc(-c2ccc3ccccc3c2)c2c(N)ncnc21", "note": "[Compound 21, 2-Naphthyl pyrazolopyrimidine]", "values": [
      {"measurement": "IC50", "setting": "[8]", "result": "> 100", "unit": "µM"}
    ]},
    {"compound": "CC(C)C[C@@H](C=O)NC(=O)[C@@H](CC(C)C)NC(=O)[C@H](CC(C)C)NC(=O)OCc1ccccc1", "note": "[MG132] (Cbz-Leu-[dL]-Leu-aldehyde)", "values": [
      {"measurement": "Reversibility: Ub^G76V-GFP degradation after washout (in words)", "setting": "[13]", "result": "degraded after washing out"}
    ]},
    {"compound": "COc1cccc2c(NCc3ccccc3)nc(-n3c(N)nc4ccccc43)nc12", "note": "[ML240]", "values": [
      {"measurement": "IC50", "setting": "[6]", "result": "~0.1", "unit": "µM"}
    ]},
    {"compound": "c1ccc(CNc2nc(N3CCOc4ccccc43)nc3c2CCCC3)cc1", "note": "[ML241]", "values": [
      {"measurement": "IC50", "setting": "[6]", "result": "~0.1", "unit": "µM"}
    ]},
    {"compound": "CC(C)N1CCN(CCNC2CCN(c3cccc(-c4cc5cc(F)ccc5[nH]4)c3)CC2)CC1", "note": "[UPCDC30245]", "values": [
      {"measurement": "IC50", "setting": "[6]; allosteric p97 inhibitor", "result": 0.027, "unit": "µM"}
    ]},
    {"compound": "CC(=O)OCC1=C(C)C[C@H]([C@@H](C)[C@H]2CC[C@H]3[C@@H]4C[C@H]5O[C@]56[C@@H](O)C=CC(=O)[C@]6(C)[C@H]4CC[C@]23C)OC1=O", "note": "[Withaferin A 27-Acetate]", "values": [
      {"measurement": "IC50", "setting": "[6]; wild-type p97", "result": 21, "unit": "µM"},
      {"measurement": "Inhibition against the C522A mutant (in words)", "setting": "[16]", "result": "didn’t show inhibition"},
      {"measurement": "Anti-proliferative effects at lower concentration than p97 IC50", "setting": "[17]", "result": 10, "unit": "fold"}
    ]},
    {"compound": "CC1CCCC=CC(=O)c2c(O)cc(O)cc2CC(=O)O1", "note": "(stereo not shown) [Δ(10,11)-Dehydrocurvularin]", "values": [
      {"measurement": "IC50", "setting": "[6]; covalent bond with Cys522", "result": "15.3 ± 9.9", "unit": "µM"}
    ]},
    {"compound": "Oxaspirol B", "values": [
      {"measurement": "IC50", "setting": "[6]", "result": "31.2 ± 3", "unit": "µM"}
    ]}
  ]
}
